# Measurements collected from several papers.
# Compare with care: the assays were run in different laboratories.
# Target: Homeodomain-interacting protein kinase 4 (HIPK4, Homo sapiens, UniProt Q8NE63)
# Sequence (Q8NE63 1-616, as in one of the studies): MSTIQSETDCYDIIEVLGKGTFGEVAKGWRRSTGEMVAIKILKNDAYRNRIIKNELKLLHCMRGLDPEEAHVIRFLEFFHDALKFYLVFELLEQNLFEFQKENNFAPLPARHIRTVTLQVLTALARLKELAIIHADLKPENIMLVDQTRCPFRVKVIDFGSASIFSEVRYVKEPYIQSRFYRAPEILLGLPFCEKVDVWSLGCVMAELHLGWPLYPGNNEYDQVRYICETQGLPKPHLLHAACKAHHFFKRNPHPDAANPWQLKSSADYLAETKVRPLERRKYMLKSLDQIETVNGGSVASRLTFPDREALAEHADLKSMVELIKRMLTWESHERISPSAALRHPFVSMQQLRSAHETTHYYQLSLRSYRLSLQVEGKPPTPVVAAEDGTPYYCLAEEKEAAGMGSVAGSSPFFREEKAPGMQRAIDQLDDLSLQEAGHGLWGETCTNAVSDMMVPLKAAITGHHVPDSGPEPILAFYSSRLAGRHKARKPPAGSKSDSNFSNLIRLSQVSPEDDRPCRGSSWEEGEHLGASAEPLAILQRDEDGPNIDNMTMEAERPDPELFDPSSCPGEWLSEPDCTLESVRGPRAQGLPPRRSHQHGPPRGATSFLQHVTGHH
SMILES,effect on,action,method,tested at,measurement,value
COc1cccc(CCNc2nc3cc(C(=O)O)ccc3c3cnccc23)c1,enzyme activity,inhibitor,radiometric,1 µM,remaining activity,-8%
CN1CC(Oc2cnc(C#N)cc2-c2ccn3nc(NC(=O)C4CC4)cc3c2)C1,enzyme activity,inhibitor,,1 µM,inhibition,2%
CCC(=O)N[C@@H]1CC[C@H](C(=O)N(C)c2ccc(-c3nc4ccccc4o3)cc2)C1,cell-free assay,,competition with immobilised ligand,1 µM,remaining binding,100%
COc1ccc(COc2ccc(Cc3cnc(N)nc3N)cc2OC)cc1,cell-free assay,,,0.5 µM,remaining signal,97.7%
COc1cc2ncnc(Nc3ccc(Oc4ccccc4)c(C)c3C)c2cc1OC,enzyme activity,inhibitor,,1 µM,inhibition,-2%
N#CCCc1ccc2c(c1)-c1[nH]c3ccc([N+](=O)[O-])cc3c1CC(=O)N2,cell-free assay,,,0.5 µM,remaining signal,113%
CCCOc1ccc([C@@H]2[C@@H](C(=O)O)[C@H](c3ccc4c(c3)OCO4)CN2CC(=O)Nc2c(CC)cccc2CC)cc1,cell-free assay,,competition with immobilised ligand,1 µM,remaining binding,65%
O=C(O)c1ccc2c(c1)nc(Nc1ccccc1Cl)c1ncncc12,enzyme activity,inhibitor,radiometric,1 µM,remaining activity,-3%
CO[C@@H](C)c1c(Nc2ccc([C@@H](N(C)C(=O)C3CCS(=O)(=O)CC3)C(F)(F)F)cc2)cnc2cc(Cl)nn12,cell-free assay,,competition with immobilised ligand,1 µM,remaining binding,100%
O=C(O)c1ccc2c(c1)nc(Nc1cccc(F)c1)c1ncncc12,enzyme activity,inhibitor,radiometric,1 µM,remaining activity,52%
CNC(=O)c1cc2c(Oc3ccc(NC(=O)C4(C(=O)Nc5ccc(F)cc5)CC4)cc3)ccnc2cc1OC,enzyme activity,inhibitor,radiometric,1 µM,inhibition,102%
N#Cc1cccc(Nc2nc3cc(C(=O)O)ccc3c3cnccc23)c1,enzyme activity,inhibitor,radiometric,1 µM,remaining activity,29%
CS(=O)(=O)c1cc(C2(NC(=O)c3cncc4c3cnn4-c3ccc(F)cc3)CC2)ccn1,cell-free assay,,competition with immobilised ligand,1 µM,remaining binding,100%
O=C(O)c1ccc2c(c1)nc(Nc1ccc(F)c(Cl)c1)c1ccncc12,enzyme activity,inhibitor,radiometric,1 µM,remaining activity,75%
CC/C(=N\NC(=O)NCc1cccc(O)c1)c1ccc(O)c(C)c1O,enzyme activity,inhibitor,,0.1 µM,inhibition,1.5%
O=C(O)c1ccc2c(c1)nc(NCCc1cccc(Cl)c1)c1ccncc12,enzyme activity,inhibitor,radiometric,1 µM,remaining activity,47%
C[C@@H](c1cccc(C#N)c1)n1cc(Cl)cc(C(N)=O)c1=N,cell-free assay,,competition with immobilised ligand,1 µM,remaining binding,100%
O=C1NC(=O)c2cc(Nc3ccc(F)cc3)c(Nc3ccc(F)cc3)cc21,cell-free assay,,,0.5 µM,remaining signal,82.5%
O=C(Nc1cnc(Oc2ccc(F)cc2)nc1)N1CCc2ncccc2[C@@H]1c1ccc(F)cc1,cell-free assay,,competition with immobilised ligand,1 µM,remaining binding,100%
CCCS(=O)(=O)Nc1ccc(F)c(C(=O)c2c[nH]c3ncc(-c4ccc(Cl)cc4)cc23)c1F,enzyme activity,inhibitor,,1 µM,inhibition,< 10%
